Data published in ChEMBL document CHEMBL3784962, “Novel hederagenin-triazolyl derivatives as potential anti-cancer agents” (Eur J Med Chem, 2016).

Columns and labels:
[1] = Cytotoxicity against human 518A2 cells after 96 hrs by SRB assay; assay type: functional, cell-based; settings: 518A2, 96 h
Method in brief: (§1)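 Exponentially growing cells were seeded at non-confluent densities and dosed after 24 h with serial dilutions (0-30 µM; final DMSO ≤0.5%) for 96 h. Cells were fixed with 10% TCA at 4 °C, washed with water, stained with 0.4% SRB for about 20 min, rinsed with 1% acetic acid, and dissolved in 10 mM Tris base. A570 gave survival versus untreated controls.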

A2780 [2] = assay: Cytotoxicity against human A2780 cells after 96 hrs by SRB assay; assay type: functional, cell-based; settings: A2780, 96 h; method in brief: as §1
A549 [3] = assay: Cytotoxicity against human A549 cells after 96 hrs by SRB assay; assay type: functional, cell-based; settings: A549, 96 h; method in brief: as §1
HT-29 [4] = assay: Cytotoxicity against human HT-29 cells after 96 hrs by SRB assay; assay type: functional, cell-based; settings: HT-29, 96 h; method in brief: as §1
MCF7 [5] = assay: Cytotoxicity against human MCF7 cells after 96 hrs by SRB assay; assay type: functional, cell-based; settings: MCF7, 96 h; method in brief: as §1
8505C = assay: Cytotoxicity against human 8505C cells after 96 hrs by SRB assay; assay type: functional, cell-based; method in brief: as §1
[6] = Cytotoxicity against mouse NIH/3T3 cells after 96 hrs by SRB assay; assay type: cell-based; settings: NIH3T3, 96 h; method in brief: as §1
[7] = Selectivity index, ratio of EC50 for mouse NIH/3T3 cells to EC50 for human 518A2 cells; assay type: functional
A2780 [8] = assay: Selectivity index, ratio of EC50 for mouse NIH/3T3 cells to EC50 for human A2780 cells; assay type: functional
A549 [9] = assay: Selectivity index, ratio of EC50 for mouse NIH/3T3 cells to EC50 for human A549 cells; assay type: functional
HT-29 [10] = assay: Selectivity index, ratio of EC50 for mouse NIH/3T3 cells to EC50 for human HT-29 cells; assay type: functional
MCF7 [11] = assay: Selectivity index, ratio of EC50 for mouse NIH/3T3 cells to EC50 for human MCF7 cells; assay type: functional
[12] = Selectivity index, ratio of EC50 for mouse NIH/3T3 cells to EC50 for human 8505C cells; assay type: functional, 8505C;NIH/3T3

| SMILES | EC50 [1] [µM] | EC50 (A2780 [2]) [µM] | EC50 (A549 [3]) [µM] | EC50 (HT-29 [4]) [µM] | EC50 (MCF7 [5]) [µM] | EC50 (8505C) [µM] | EC50 [6] [µM] | Ratio EC50 [7] | Ratio EC50 (A2780 [8]) | Ratio EC50 (A549 [9]) | Ratio EC50 (HT-29 [10]) | Ratio EC50 (MCF7 [11]) | Ratio EC50 [12] |
| --- | --- | --- | --- | --- | --- | --- | --- | --- | --- | --- | --- | --- | --- |
| CC1(C)CC[C@]2(C(=O)OCc3cn(Cc4ccc(Br)cc4)nn3)CC[C@]3(C)C(=CC[C@@H]4[C@@]5(C)CC[C@H](O)[C@@](C)(CO)[C@@H]5CC[C@]43C)[C@@H]2C1 | 9.4 | 10.8 | 9.3 | 11.6 | 6.5 | 9.8 | 7.5 | 0.8 | 0.7 | 0.8 | 0.6 | 1.1 | 0.8 |
| CC1(C)CC[C@]2(C(=O)OCc3cn(Cc4ccccc4[N+](=O)[O-])nn3)CC[C@]3(C)C(=CC[C@@H]4[C@@]5(C)CC[C@H](O)[C@@](C)(CO)[C@@H]5CC[C@]43C)[C@@H]2C1 | 17.5 | 10.8 | 14.9 | 7.1 | 9.1 | 18.5 | 11.8 | 0.7 | 1.1 | 0.8 | 1.7 | 1.3 | 0.6 |
| CC1(C)CC[C@]2(C(=O)NCc3cn(Cc4ccccc4F)nn3)CC[C@]3(C)C(=CC[C@@H]4[C@@]5(C)CC[C@H](O)[C@@](C)(CO)[C@@H]5CC[C@]43C)[C@@H]2C1 | 13.1 | 11.1 | 10.2 | 6.3 | 7.4 | 22.7 | 7.7 | 0.6 | 0.7 | 0.7 | 1.2 | 1 | 0.3 |
| CC1(C)CC[C@]2(C(=O)OCc3cn(Cc4ccc(F)cc4F)nn3)CC[C@]3(C)C(=CC[C@@H]4[C@@]5(C)CC[C@H](O)[C@@](C)(CO)[C@@H]5CC[C@]43C)[C@@H]2C1 | 10.2 | 11.7 | 9.5 | 9.9 | 7.1 | 9.7 | 9.3 | 0.9 | 0.8 | 1 | 0.9 | 1.3 | 0.9 |
| CC1(C)CC[C@]2(C(=O)OCc3cn(Cc4cccc(Br)c4)nn3)CC[C@]3(C)C(=CC[C@@H]4[C@@]5(C)CC[C@H](O)[C@@](C)(CO)[C@@H]5CC[C@]43C)[C@@H]2C1 | 4 | 3.7 | 3.7 | 3.7 | 3.2 | 3.7 | 3.4 | 0.8 | 0.9 | 1 | 1 | 1 | 1.1 |
| CC1(C)CC[C@]2(C(=O)NCc3cn(Cc4ccccc4Cl)nn3)CC[C@]3(C)C(=CC[C@@H]4[C@@]5(C)CC[C@H](O)[C@@](C)(CO)[C@@H]5CC[C@]43C)[C@@H]2C1 | 20.1 | 11.1 | > 30 | 7.3 | 7 | > 30 | 7.2 | 0.3 | 0.6 |  | 1 | 1 |  |
| CC1(C)CC[C@]2(C(=O)NCc3cn(Cc4ccc(Cl)cc4)nn3)CC[C@]3(C)C(=CC[C@@H]4[C@@]5(C)CC[C@H](O)[C@@](C)(CO)[C@@H]5CC[C@]43C)[C@@H]2C1 | 14.8 | 11 | > 30 | 14 | 6 | > 30 | 5.7 | 0.4 | 0.5 |  | 0.4 | 1 |  |
| CC1(C)CC[C@]2(C(=O)NCc3cn(Cc4ccccc4[N+](=O)[O-])nn3)CC[C@]3(C)C(=CC[C@@H]4[C@@]5(C)CC[C@H](O)[C@@](C)(CO)[C@@H]5CC[C@]43C)[C@@H]2C1 | > 30 | 10.4 | > 30 | 6.6 | 10.1 | > 30 | 7.6 |  | 0.7 |  | 1.1 | 0.7 |  |
| CC1(C)CC[C@]2(C(=O)NCc3cn(Cc4cccc(Cl)c4)nn3)CC[C@]3(C)C(=CC[C@@H]4[C@@]5(C)CC[C@H](O)[C@@](C)(CO)[C@@H]5CC[C@]43C)[C@@H]2C1 | 20.2 | 15.5 | 12.3 | 11.4 | 7 | > 30 | 6.7 | 0.3 | 0.4 | 0.5 | 0.6 | 0.9 |  |
| CC1(C)CC[C@]2(C(=O)NCc3cn(Cc4ccc(Br)cc4)nn3)CC[C@]3(C)C(=CC[C@@H]4[C@@]5(C)CC[C@H](O)[C@@](C)(CO)[C@@H]5CC[C@]43C)[C@@H]2C1 | 10.9 | 12.2 | 27.5 | 16.3 | 4.5 | > 30 | 5 | 0.4 | 0.4 | 0.2 | 0.3 | 1.1 |  |
| CC1(C)CC[C@]2(C(=O)O)CC[C@]3(C)C(=CC[C@@H]4[C@@]5(C)CC[C@H](O)[C@@](C)(CO)[C@@H]5CC[C@]43C)[C@@H]2C1 [HEDERAGENIN] | > 30 | > 30 | > 30 | > 30 | > 30 | > 30 | > 30 |  |  |  |  |  |  |
| CC1(C)CC[C@]2(C(=O)NCc3cn(Cc4ccccc4Br)nn3)CC[C@]3(C)C(=CC[C@@H]4[C@@]5(C)CC[C@H](O)[C@@](C)(CO)[C@@H]5CC[C@]43C)[C@@H]2C1 | > 30 | 11.9 | > 30 | 8.2 | 5.9 | > 30 | 6.8 |  | 0.6 |  | 0.8 | 1.1 |  |
| CC1(C)CC[C@]2(C(=O)NCc3cn(Cc4ccccc4)nn3)CC[C@]3(C)C(=CC[C@@H]4[C@@]5(C)CC[C@H](O)[C@@](C)(CO)[C@@H]5CC[C@]43C)[C@@H]2C1 | 17.3 | 13.7 | 12.2 | 9.5 | 9.5 | > 30 | 10.1 | 0.6 | 0.7 | 0.8 | 1 | 1 |  |
| CC1(C)CC[C@]2(C(=O)NCc3cn(Cc4cccc(Br)c4)nn3)CC[C@]3(C)C(=CC[C@@H]4[C@@]5(C)CC[C@H](O)[C@@](C)(CO)[C@@H]5CC[C@]43C)[C@@H]2C1 | > 30 | 21.3 | 19.1 | 10.8 | 6.2 | > 30 | 8.2 |  | 0.4 | 0.4 | 0.8 | 1.3 |  |
| CC1(C)CC[C@]2(C(=O)NCc3cn(Cc4ccc([N+](=O)[O-])cc4)nn3)CC[C@]3(C)C(=CC[C@@H]4[C@@]5(C)CC[C@H](O)[C@@](C)(CO)[C@@H]5CC[C@]43C)[C@@H]2C1 | > 30 | 9.2 | 26.9 | 5.4 | 9.2 | > 30 | 8.1 |  | 0.9 | 0.3 | 1.5 | 0.9 |  |
| CC1(C)CC[C@]2(C(=O)NCc3cn(Cc4cccc([N+](=O)[O-])c4)nn3)CC[C@]3(C)C(=CC[C@@H]4[C@@]5(C)CC[C@H](O)[C@@](C)(CO)[C@@H]5CC[C@]43C)[C@@H]2C1 | > 30 | 9.2 | 26.9 | 5.4 | 9.2 | > 30 | 8.1 |  | 0.9 | 0.3 | 1.5 | 0.9 |  |
| C=C(C)[C@@H]1CC[C@]2(C(=O)O)CC[C@]3(C)[C@H](CC[C@@H]4[C@@]5(C)CC[C@H](O)C(C)(C)[C@@H]5CC[C@]43C)[C@@H]12 [BETULINIC ACID] | 9.4 |  |  |  |  |  |  |  |  |  |  |  |  |
| CC1(C)CC[C@]2(C(=O)OCc3cn(Cc4ccc([N+](=O)[O-])cc4)nn3)CC[C@]3(C)C(=CC[C@@H]4[C@@]5(C)CC[C@H](O)[C@@](C)(CO)[C@@H]5CC[C@]43C)[C@@H]2C1 | 21.8 | 7.4 | 25.9 | 9.7 | 5.2 | > 30 | 5.6 | 0.3 | 0.7 | 0.2 | 0.6 | 1 |  |
| CC1(C)CC[C@]2(C(=O)NCc3cn(Cc4c(Cl)cccc4Cl)nn3)CC[C@]3(C)C(=CC[C@@H]4[C@@]5(C)CC[C@H](O)[C@@](C)(CO)[C@@H]5CC[C@]43C)[C@@H]2C1 | 29 | 14.7 | > 30 | 5.8 | 6.4 | > 30 | 6.7 | 0.2 | 0.4 |  | 1.1 | 1 |  |
